The source of these data is ChEMBL document CHEMBL5042515, “Design and Evaluation of a Novel Peptide-Drug Conjugate Covalently Targeting SARS-CoV-2 Papain-like Protease” (J Med Chem, 2022).

Activity calls are given as the source filed them. No cut-off for these calls is given here. *1 amine or outer side, *2 acyl side, *3 side chain or, on linkers, in order; H or OH if unused. Where a SMILES comes first, the peptide text is derived from it. Bridges are numbered along the chain shown (N, C = ends). [ ]: non-standard residue; d: D form. The star is where a group is joined. Met(S-mXyl) = C[S+](CC[C@H](N[*:1])C(=O)[*:2])Cc1cccc(C[*:3])c1; X2 = C[S+](CC[C@@H](N[*:1])C(=O)[*:2])Cc1cccc(C[*:3])c1; X1 = Cc1ccc(N*)cc1C(=O)NC(C)c1cccc2ccccc12

The IC50 is the midpoint of a concentration-inhibition curve. Low readings indicate higher potency, high ones lower potency.

Series [1] in a line: Inhibition of SARS-CoV PLpro using LRGG-ACC as substrate preincubated for 60 mins followed by substrate addition and measured for 30 mins by enzymatic assay. Also noted: species or system Severe acute respiratory syndrome-related coronavirus.
Series [2] relates to HEK-293T. The series can be described thus: Cytotoxicity against HEK293T cells assessed as inhibition of cell growth at 1.56 to 100 uM incubated for 24 hrs by MTT assay. In kind it is toxicity, cell-based. The settings on record: human, dose 1.56-100 µM. The method in brief: (§1)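 A549 (RPMI-1640) or 293T (DMEM) cells with 10% FBS, plated overnight, then treated 24 h at 1.56–100 μM in medium with 5% FBS. MTT (5 mg/mL reagent) added for 4 h at 37 °C, dissolved in DMSO, absorbance read at 490 nm. DMSO-only control; at least three independent measurements.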
(Formazan colour is commonly taken as a measure of viable cells.)

A further series has as its system A549. Kind of series: Cytotoxicity against human A549 cells assessed as inhibition of cell growth at 1.56 to 100 uM incubated for 24 hrs by MTT assay. In kind it is toxicity, cell-based. The note with it: a549, 24 h, dose 1.56-100 µM. The gist of the method: as §1
Series [3] is described as follows: Hemolytic activity against mouse erythrocyte at 0 to 60 uM for 1.5 hrs by microplate reader analysis. The note with it: dose 0-60 µM. In kind it is toxicity, cell-based. The method in brief: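 Fresh mouse erythrocytes washed and resuspended in PBS at 10^8/mL, then exposed to serial dilutions starting at 60 μM for 1.5 h at 37 °C. Supernatant hemoglobin read by absorbance. 0.1% Triton X-100 used as 100% control and PBS as blank; % hemolysis calculated relative to both.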

The target of series [4] is Replicase polyprotein 1ab (Middle East respiratory syndrome-related coronavirus (isolate UnitedKingdom/H123990006/2012) (Betacoronavirus England 1) (Humancoronavirus EMC)) (UniProt K9N7C7). The series can be described thus: Inhibition of MERS PLpro using LRGG-ACC as substrate upto 1000 uM preincubated for 60 mins followed by substrate addition and measured for 30 mins by enzymatic assay. The settings on record: dose microM <=1000, time 90.0 min.

The test system of series [5] is Severe acute respiratory syndrome coronavirus 2. The series can be described thus: Inhibition of SARS-CoV-2 PLpro using LRGG-ACC as substrate at <=1000 uM preincubated for 60 mins followed by substrate addition and measured for 30 mins by enzymatic assay. The settings on record: dose microM <=1000, time 90.0 min. The method in brief:
(§2)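 Recombinant His-tagged SARS-CoV-2 PLpro (E. coli BL21(DE3), Ni-NTA then gel filtration) at 0.1 μM, preincubated 1 h at 37 °C with inhibitor diluted from 800 μM. Buffer: 50 mM HEPES pH 7.4, 0.1 mg/mL BSA, 5 mM DTT. Ac-LRGG-ACC substrate at 1 μM final. Fluorescence read at ex 355/em 460 nm for 30 min, at least three times; IC50 from curve fitting.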

The test system is the same in series [6]. Kind of series: Binding affinity to SARS-CoV-2 PLpro assessed as covalent bond formation at Cys111 at 10 uM incubated for 1 hr by SDS-PAGE analysis.
The test system is the same in series [7]. The series can be described thus: Binding affinity to SARS-CoV-2 PLpro assessed as covalent bond formation at 10 uM incubated for 1 hr by SDS-PAGE analysis. The method in brief: (§3)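 FAM-labeled peptides (10 μM) incubated with purified SARS-CoV-2 PLpro (5 μM) in PBS for 1 h. Covalent adduct detected by SDS gel analysis.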
For series [8] the test system is unchanged. Kind of series: Covalent binding affinity to SARS-CoV-2 PLpro assessed as reaction efficiency at 10 uM for 1 hr by SDS-PAGE analysis. The gist of the method: as §3
Series [9] shares this test system. Kind of series: Covalent binding affinity to SARS-CoV-2 PLpro by SDS-PAGE analysis.
The test system of series [10] is HEK-293T. Kind of series: Antiviral activity in HEK293T cells co-transfected with plasmids encoding Renilla luciferase, Firefly luciferase is driven by IFN-beta promoter, MAVS assessed as recovery of suppressed IFN-beta promoter activity at 100 uM by Dual-Luciferase reporter assay. It counts as functional, cell-based. The note with it: Homo sapiens. The gist of the method:
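HEK293T cells co-transfected with Renilla luciferase reference, IFN-β promoter-driven firefly luciferase, MAVS and SARS-CoV-2 PLpro, then treated with conjugate. Activity scaled to the ISG15-plasmid positive control set as 100%; blank plasmid as negative control; unpaired two-tailed t-test.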
In general terms: Reporter assays use an easily measured gene product as a stand-in for the process of interest.

A short description of series [11]: Drug uptake in human HeLa cells at 10 uM for 4 hrs by tryphan blue staining based flow cytometry relative to control. In kind it is ADME, cell-based. A general note: A flow cytometer gives signals particle by particle.
Series [12] is described as follows: Inhibition of SARS-CoV-2 PLpro using LRGG-ACC as substrate preincubated for 60 mins followed by substrate addition and measured for 30 mins by enzymatic assay. The arrangement: species or system Severe acute respiratory syndrome coronavirus 2. The method in brief: as §2
For series [13], the system named is Severe acute respiratory syndrome coronavirus 2. Kind of series: Covalent binding affinity to SARS-CoV-2 PLpro assessed as reaction efficiency at 0 to 25 uM for 2 hrs by SDS-PAGE analysis. The settings on record: dose 0-25 µM. The method in brief: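 Purified SARS-CoV-2 PLpro (5 μM) incubated with peptide at 0, 2.5, 5, 10, 15, 20 and 25 μM in PBS (pH 7.4, 37 °C). Conjugation resolved on 15% SDS-PAGE.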

Series [14] deals with HEK-293T. The series can be described thus: Antiviral activity against HEK293T cells co-transfected with plasmids encoding Myc-tagged ISG15, E1/E2/E3 ubiquitin ligases, SARS-CoV-2 PLpro fused with EGFP assessed as recovery of intracellular ISGylation level incubated for 24 hrs by immunoblot analysis. It counts as functional, cell-based. The settings on record: Homo sapiens. The gist of the method:
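HEK293T cells co-transfected with Myc-ISG15, E1/E2/E3 ligases and EGFP-fused SARS-CoV-2 PLpro, then kept 24 h at 37 °C in DMEM with 5% FBS plus conjugate. Lysates BCA-normalised, 30 μg per lane. Western blot probed with anti-ISG15, anti-GFP and anti-GAPDH (1:1000), ECL detection.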

Series [15] deals with Severe acute respiratory syndrome coronavirus 2. Kind of series: Covalent binding affinity to SARS-CoV-2 PLpro assessed as reaction efficiency at 10 uM and incubated for 0.5 to 4 hrs by SDS-PAGE analysis. The note with it: time 0.5-4 hrs, TDE = time-dependent effect. The method in brief:
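Peptide (10 μM) with purified SARS-CoV-2 PLpro (5 μM) in PBS, pH 7.4, 37 °C, sampled at 0.5, 1, 2, 3 and 4 h. Conjugate band resolved on 15% SDS-PAGE.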

On to `Cc1ccc(N)cc1C(=O)NC(C)c1cccc2ccccc12` (stereo not drawn), for which, in series [1], the half-inhibitory concentration (IC50) amounted to 2.6 µM. The Activity entry (with HEK-293T [2]; with A549; in [3]) was “Non-Toxic” in each case. The inhibition result in series [4] was “inactive”.
Turning to `CC(C)C[C@@H]1NC(=O)[C@@H](N)CC[S+](C)Cc2cccc(c2)CSC[C@@H](C(=O)O)NC(=O)CNC(=O)[C@H](CCCNC(=N)N)NC1=O` (stereo partly drawn) (H-[Met(S-mXyl)]LRGC-OH; thioether 1-5), the inhibition entry in [5] was “inactive”.
As to `CC(C)C[C@H](N)C(=O)N[C@@H](CCCNC(=N)N)C(=O)NCC(=O)NCC(=O)N[C@H]1CSCc2cccc(c2)C[S+](C)CC[C@@H](C(=O)O)NC(=O)[C@H](C)NC(=O)[C@H](C)NC(=O)[C@H](C)NC1=O` (stereo partly drawn) (H-LRGGCAAA[Met(S-mXyl)]-OH; thioether 5-9), the outcome in series [6] and in series [7] was Active. Further, the inhibition result in series [5] was “inactive”.
`C[S+]1CC[C@@H](C(=O)O)NC(=O)CNC(=O)CNC(=O)[C@H](CCCNC(=N)N)NC(=O)[C@@H](N)CSCc2cccc(c2)C1` (stereo partly drawn) (H-CRGG[Met(S-mXyl)]-OH; thioether 1-5): the outcome in [6] and in series [7] was Active. Also, the inhibition result in [5] is “inactive”.
`Cc1ccc(NC(=O)CC[C@H](N)C(=O)N[C@H]2CC[S+](C)Cc3cccc(c3)CSC[C@@H](C(=O)O)NC(=O)CNC(=O)[C@H](CCCNC(=N)N)NC(=O)[C@H](CC(C)C)NC2=O)cc1C(=O)NC(C)c1cccc2ccccc12` (stereo partly drawn) (H-E(X1)[Met(S-mXyl)]LRGC-OH; thioether 2-6): the result in [8] and in series [9] was Active. The outcome with HEK-293T [10] was inactive. In addition, in series [11], the Drug uptake result is on record as “Active”. Also, the values for the concentration for half-maximal inhibition (IC50) in series [1] and in [12] were 3.43 µM and 7.4 µM, respectively. Also, the Activity result is “Non-Toxic” in the series with HEK-293T [2]; “Non-Toxic” in the series on A549; “Non-Toxic” in series [3]; “Dose-Dependent Effect” in series [13]; “Dose-Dependent Effect” in the series with HEK-293T [14]; “Tde” in [15]. In [4], the inhibition entry is “inactive”.
Regarding `CC(C)C[C@H](N)C(=O)N[C@H]1CSCc2cccc(c2)C[S+](C)CC[C@H](C(=O)O)NC(=O)CNC(=O)CNC1=O` (stereo partly drawn) (H-LCGG[X2]-OH; thioether 2-5), the inhibition entry in series [5] was “inactive”.
As for `CC(C)C[C@H](N)C(=O)N[C@@H](CCCNC(=N)N)C(=O)NCC(=O)NCC(=O)N[C@H]1CC[S+](C)Cc2cccc(c2)CSC[C@@H](C(=O)O)NC(=O)[C@H](C)NC(=O)[C@H](C)NC(=O)[C@H](C)NC1=O` (stereo partly drawn) (H-LRGG[Met(S-mXyl)]AAAC-OH; thioether 5-9), the result in series [7] was Active. Also, the inhibition entry in series [5] was “inactive”.
